The values below come from ChEMBL document CHEMBL1148017, “Radioiodination of new EGFR inhibitors as potential SPECT agents for molecular imaging of breast cancer” (Bioorg Med Chem, 2007).

Series [1] has as its target Epidermal growth factor receptor (Homo sapiens) (UniProt P00533). Kind of series: Inhibition of EGFR autophosphorylation in human A431 cells at 1 uM. The format is cell-based. The note with it: A-431. The method, boiled down: (§1)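 A431 cells grown to about 70% confluence, serum-starved 24 h, then given compound (0.1–5 µM) for 2 h and stimulated with EGF 20 ng/mL for 5 min. Lysates loaded at equal total protein (BCA), run on 8% SDS-PAGE and blotted to PVDF. Probed with anti-phosphotyrosine PY20 and an HRP anti-mouse secondary, detected by ECL. Bands quantified against controls with and without EGF, no drug.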

Series [2] relates to A-431. Nature of the series: Growth inhibition of human A431 cells by MTT assay. The format is functional, cell-based. The method, boiled down:
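A431 cells kept in high-glucose D-MEM with 10% foetal calf serum, 37 °C, 5% CO2. Plated at 3×10^3 cells/well and grown 24 h, then exposed to 1–50 µM compound (4 replicates) for 24, 48 and 72 h. MTT 1 mg/mL in phenol-red-free RPMI for 4 h, isopropanol solubilisation, A540 against 620 nm reference. % of untreated control plotted semi-log against concentration; IC50 read from the curve.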
A general note: Tetrazolium assays rely on reduction of a dye to a coloured formazan, in cell work by metabolically active cells.

Series [3] deals with Epidermal growth factor receptor (Homo sapiens) (UniProt P00533). Kind of series: Inhibition of EGFR autophosphorylation in human A431 cells at 0.1 uM. The format is cell-based. Particulars: A-431. Summed up:
as §1

The subject of series [4] is Serum. Nature of the series: Protein binding in human serum. Type of series: ADME, cell-free. The method, boiled down: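 Radioiodinated tracer (≈370 kBq) incubated in 1 mL fresh human serum at 37 °C. Duplicate 100 µL samples taken at 15 min, 1, 2, 4 and 21 h. Proteins precipitated with 200 µL ethanol, cooled to 4 °C and centrifuged. Pellet washed with ethanol and gamma-counted. Pellet activity is expressed as % of total activity.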

Series [5] concerns Liver. Kind of series: Biodistribution in CD1 mouse liver at 175 to 200 kBq, iv after 1 hr. The format is ADME, organism-based. The note with it: in vivo. Summed up: (§2)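 Female CD-1 mice (20-25 g, groups of 5) given the radioiodinated compound via tail vein, 175-200 kBq in saline (100 µL) with 0.1% Tween 20. Injected dose taken as syringe activity before minus after. Killed at 1 and 4 h; organs removed, weighed and gamma-counted. Values are % ID per total organ, mean ± SD.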

Series [6] deals with Thyroid gland. Nature of the series: Biodistribution in CD1 mouse thyroid at 175 to 200 kBq, iv after 1 hr. Type of series: ADME, organism-based. Particulars: in vivo. Summed up:
as §2

Series [7] has as its system Stomach. Kind of series: Biodistribution in CD1 mouse stomach at 175 to 200 kBq, iv after 1 hr. The format is ADME, organism-based. The note with it: in vivo. Summed up:
as §2

Series [8] in a line: Partition coefficient, log P at pH 7.4. The format is physicochemical. The note with it: octanol/water. Summed up: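 Shake-flask method with back-extraction. Radiotracer placed in mutually saturated octanol and PBS pH 7.4, vortexed and centrifuged (3000 rpm, 10 min, rt). Both phases gamma-counted. 0.5 mL of octanol re-extracted against an equal volume of PBS and counting repeated. log P is taken from the octanol/buffer count ratio.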

Series [9] has as its system Stomach. Nature of the series: Biodistribution in CD1 mouse stomach at 175 to 200 kBq, iv after 4 hrs. The format is ADME, organism-based. The note with it: in vivo. The method, boiled down:
as §2

In series [10] the test system is Thyroid gland. Nature of the series: Biodistribution in CD1 mouse thyroid at 175 to 200 kBq, iv after 4 hrs. The format is ADME, organism-based. The note with it: in vivo. Summed up: as §2
Series [11] concerns Liver. Kind of series: Biodistribution in CD1 mouse liver at 175 to 200 kBq, iv after 4 hrs. The format is ADME, organism-based. The note with it: in vivo. The method, boiled down: as §2

Calls of active or inactive are those of the source. No cut-off for these calls is given here.

Chain of Epidermal growth factor receptor (Homo sapiens) (P00533 whole entry): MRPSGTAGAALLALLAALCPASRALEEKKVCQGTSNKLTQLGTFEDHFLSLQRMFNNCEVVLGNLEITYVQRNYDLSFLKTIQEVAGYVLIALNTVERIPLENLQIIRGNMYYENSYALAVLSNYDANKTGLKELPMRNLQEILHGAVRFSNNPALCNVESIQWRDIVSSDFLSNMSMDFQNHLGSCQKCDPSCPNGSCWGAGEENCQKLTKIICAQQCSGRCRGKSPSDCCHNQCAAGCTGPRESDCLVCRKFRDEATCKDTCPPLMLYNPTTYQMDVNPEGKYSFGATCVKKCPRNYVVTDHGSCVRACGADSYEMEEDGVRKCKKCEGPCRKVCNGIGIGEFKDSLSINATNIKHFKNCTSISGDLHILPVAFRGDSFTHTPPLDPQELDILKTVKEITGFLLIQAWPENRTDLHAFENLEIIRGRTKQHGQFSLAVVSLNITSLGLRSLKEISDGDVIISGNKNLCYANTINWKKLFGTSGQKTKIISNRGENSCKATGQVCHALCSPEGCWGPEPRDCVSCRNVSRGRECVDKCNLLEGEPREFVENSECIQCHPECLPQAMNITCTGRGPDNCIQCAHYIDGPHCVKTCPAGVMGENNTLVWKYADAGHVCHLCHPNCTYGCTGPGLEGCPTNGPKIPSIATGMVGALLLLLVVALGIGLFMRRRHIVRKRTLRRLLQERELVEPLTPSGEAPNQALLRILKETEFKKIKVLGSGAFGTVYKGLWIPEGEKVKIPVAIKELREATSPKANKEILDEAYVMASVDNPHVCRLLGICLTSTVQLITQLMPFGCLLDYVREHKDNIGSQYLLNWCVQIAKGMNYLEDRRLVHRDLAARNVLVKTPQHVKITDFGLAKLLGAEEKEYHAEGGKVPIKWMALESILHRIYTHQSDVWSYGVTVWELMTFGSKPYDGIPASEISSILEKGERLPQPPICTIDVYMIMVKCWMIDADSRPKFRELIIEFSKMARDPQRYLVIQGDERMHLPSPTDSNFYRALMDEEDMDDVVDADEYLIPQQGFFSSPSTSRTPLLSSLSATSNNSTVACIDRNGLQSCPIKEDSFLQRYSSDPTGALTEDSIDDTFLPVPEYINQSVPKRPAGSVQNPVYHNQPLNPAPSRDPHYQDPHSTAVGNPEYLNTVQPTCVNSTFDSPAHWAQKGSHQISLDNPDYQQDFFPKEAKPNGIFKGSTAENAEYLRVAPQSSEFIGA

By inhibition is commonly meant the percentage by which the read-out fell short of the control. A high value points to strong suppression. The term IC50 denotes the concentration that inhibits the measured activity by half. `Nc1ccc2ncnc(Nc3ccc(F)c(Cl)c3)c2c1` registered an inhibition in series [1] of 95%. The compound further had an IC50 in [2] of 25000 nM.

Consider `O=C(CCBr)Nc1ccc2ncnc(Nc3ccc(F)c(Cl)c3)c2c1`, for which the result in series [3] was Active. The inhibition in series [1] was 100%. The same compound had an IC50 in series [2] of 3000 nM.

The logD is the decadic logarithm of the distribution of all forms, ionised or not, between an organic phase and buffer at a given pH. Low readings indicate lower lipophilicity, high ones higher lipophilicity. `O=C(CC[125I])Nc1ccc2ncnc(Nc3ccc(F)c(Cl)c3)c2c1` registered an Activity in series [4] of 6%. Further, the Drug uptake in series [5] was found to be 6.1 %ID; in series [6], 5.7 %ID; in series [7], 35.2 %ID; in series [9], 3.9 %ID; in [10], 13.2 %ID; in series [11], 2.3 %ID. In series [8], the logD came to 2.25.

Regarding `O=C(CCI)Nc1ccc2ncnc(Nc3ccc(F)c(Cl)c3)c2c1`, the outcome in series [3] was Active. The compound also returned an inhibition in series [1] of 100%. The compound further gave an IC50 in series [2] of 2000 nM.
